Laboratory results: PubChem BioAssay
Inconclusive results are not listed. Calls of active or inactive are those of the source.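 The calls were made as follows, unless noted: active = inhibition over a set limit, the all-compound mean plus 3 SD, in both replicate runs; inconclusive = over that limit in just one replicate run; inactive = at or under that limit in both runs.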

Legend:
[1] = S. cerevisiae growth inhibition in permissive medium (OD615), pilot counter-assay for S. cerevisiae lifespan shortening project, permissive growth control (AID 705;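 active = growth inhibition above 25% in both replicates, a cutoff set 3 SD above the mean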); conditions: OD615, 24 h, at 10 µM, stronger effect = higher value
Outline: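 Timing: 24 h exposure, 30 °C / Material: Saccharomyces cerevisiae strain carrying genetically modified DeaD replicative-lifespan system / Signal: OD at 615 nm / Compound: 10 µM single dose, 0.25% DMSO / Medium: SC raffinose/galactose permissive medium / Evaluation: reduction in yeast growth (OD615)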

[2] = S. cerevisiae growth inhibition in restrictive medium, OD615, pilot screen, restrictive growth control, yeast lifespan reduction project (AID 706;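 active = growth inhibition above a set limit, 3 SD over mean compound inhibition, in both replicates, cut at about 43% in these data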;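 also: modified DeaD lifespan yeast strain shifted to restrictive glucose medium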); conditions: OD615, 48 h, at 10 µM, stronger effect = higher value
Outline: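 System: Engineered S. cerevisiae DeaD strain | Detection: OD615 | Buffer or medium: CSMM-D glucose medium | Doses: 10 µM compound, 0.25% DMSO | Timing: 4 h pre-growth plus 48 h compound exposure, 30 °C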

[3] = doxorubicin toxicity protection in MRP-1 cells – H69AR cells, CellTiter-Glo, duplicate, MRP-1 activator project, pilot screen (AID 807;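 active = viability increase at or above a cutoff of the median across tested compounds plus 3 SD, cut at about 8.5% in these data, passing the limit was not always enough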;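 also: compound pretreatment 18-22 h then 72 h combined with doxorubicin; 0% = doxorubicin alone and 100% = vehicle without doxorubicin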); conditions: H69AR viability with doxorubicin, CellTiter-Glo luminescence; at 10 µM; stronger effect = higher value
[4] = viability of HCT116 without oncogenic beta-catenin – human colon tumor cells, pilot screen (AID 823;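 active = cell viability at or below a set limit in both duplicate runs, the limit being the all-compound median minus 4 SD, cut at about 23% in these data, passing the limit was not always enough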;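 also: 0% = wells killed by 20 µM Hyamine and 100% = untreated DMSO cell wells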); conditions: HCT116 beta-catenin knockout viability, CellTiter-Glo, 60 h; at 10 µM; stronger effect = lower value
[5] = viability of PTEN-null HCT116 cells – cell-based, HCT116 clonal line, CellTiter-Glo, pilot screen (AID 824;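 active = viability at or below 27.92% in each of two runs, the all-compound median minus 4 SD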;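 also: 0% = 20 µM Hyamine control and 100% = vehicle cell control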); conditions: HCT116 PTEN-deleted viability, 60 h, at 10 µM, stronger effect = lower value
[6] = RAM pathway blockade in budding yeast – dse1pr::URA3 reporter, 5-FOA selection, pilot screen (AID 869);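 also: 0% = DMSO wells with no growth and 100% = 10 µM 1-NA-PP1 with full growth; RAM network block rescues cells from 5-FOA so hits raise OD615 growth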; conditions: S. cerevisiae dse1pr::URA3 5-FOA growth, OD615, 2 d; at 10 µM; stronger effect = higher value; strain carries analog-sensitive mutant Cbk1 kinase
[7] = RAM signaling pathway blockade in yeast – S. cerevisiae, Pdr1DBD-CYC8 efflux-inhibited sensitized strain, primary screen (AID 1298;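 active = RAM network inhibition above 8.4% in each of two replicates, 3 SD over the compound average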;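 also: 0% = DMSO untreated cells without growth and 100% = 10 µM 1-NA-PP1 full growth; higher means more yeast growth rescued from 5-FOA killing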); conditions: S. cerevisiae cbk1-as DSE1-URA3 strain, 5-FOA growth OD615, 2 d; at 50 µM; stronger effect = higher value

Cc1ccc(S(=O)(=O)CCc2nc3ccccc3n2CCC#N)cc1
active: viability [4] 23.5% | viability [5] 18.7%
inactive: growth inhibition [1] 4.59% | growth inhibition [2] 0.82% | viability increase [3] -7.34% | inhibition [6] 0.995% | RAM network inhibition [7] 0.01%

Cc1cc(C(=O)Nc2cccnc2)on1
inactive: growth inhibition [1] -5.72% | growth inhibition [2] -5.71% | viability increase [3] -1.86% | viability [4] 103% | viability [5] 93.4% | inhibition [6] 0.355% | RAM network inhibition [7] 2.08%

Cn1c(=O)oc2cc(S(=O)(=O)N3CCCC(C(=O)NCc4cccs4)C3)ccc21 (configuration not stated)
inactive: growth inhibition [1] 2.14% | growth inhibition [2] 2.64% | viability increase [3] -1.73% | viability [4] 100% | viability [5] 93.4% | inhibition [6] 2.51% | RAM network inhibition [7] 6.45%

COC(=O)C1=CNC=C(C(=O)OC)C1c1ccc(C(=O)OC)cc1
inactive: growth inhibition [1] 1.55% | growth inhibition [2] 6.7% | viability increase [3] -3.35% | viability [4] 93.5% | viability [5] 98.3% | inhibition [6] 0.165% | RAM network inhibition [7] 2.17%

CCOc1ccc(-n2c(Cc3cc(=O)[nH]c(=O)[nH]3)nnc2SC(C)C(=O)OC)cc1 (configuration not stated)
inactive: growth inhibition [1] -4.41% | growth inhibition [2] 2.84% | viability increase [3] 0.2% | viability [4] 101% | viability [5] 103% | inhibition [6] 0.31% | RAM network inhibition [7] 3.49%

CC(C)CCOc1cccc(C2c3c(oc4ccccc4c3=O)C(=O)N2CCCN2CCOCC2)c1 (configuration not stated)
inactive: growth inhibition [1] -3.75% | growth inhibition [2] -23.9% | viability increase [3] -4.89% | viability [4] 87.9% | viability [5] 84.2% | inhibition [6] 0.82% | RAM network inhibition [7] 6.7%

CC1Cc2nc(SCC(=O)Nc3ccc4c(c3)OCO4)n(CCc3ccccc3)c(=O)c2S1 (configuration not stated)
inactive: growth inhibition [1] -14% | growth inhibition [2] -23.8% | viability increase [3] -2.89% | viability [4] 94.4% | viability [5] 87.1% | inhibition [6] 2.35% | RAM network inhibition [7] 7.17%

CC1CCCCN1S(=O)(=O)c1cccc2cccnc12 (configuration not stated)
inactive: growth inhibition [1] 6.45% | growth inhibition [2] 16.5% | viability increase [3] -3.21% | viability [4] 96.8% | viability [5] 83.7% | inhibition [6] 0.47% | RAM network inhibition [7] 3.59%

COc1ccc(Cl)cc1S(=O)(=O)n1ccnc1C(C)C
inactive: growth inhibition [1] -8.68% | growth inhibition [2] -13% | viability increase [3] -2.46% | viability [4] 102% | viability [5] 93.3% | inhibition [6] 1.74% | RAM network inhibition [7] 2.15%

O=C(O)c1cccnc1SC1CC(=O)N(c2cccc(C(F)(F)F)c2)C1=O (configuration not stated)
inactive: growth inhibition [1] -15.3% | growth inhibition [2] -3.59% | viability increase [3] 0.62% | viability [4] 103% | viability [5] 101% | inhibition [6] 1.56% | RAM network inhibition [7] 3.58%

COc1ccccc1CNC(=O)c1cnc2sccn2c1=O
inactive: growth inhibition [1] -5.31% | growth inhibition [2] -12.4% | viability increase [3] -2.45% | viability [4] 107% | viability [5] 90.3% | inhibition [6] 2.37% | RAM network inhibition [7] 2.72%

O=C1OCc2cc(NC(=O)C3COc4ccccc4O3)ccc21 (configuration not stated)
inactive: growth inhibition [1] -17.8% | growth inhibition [2] 10.7% | viability increase [3] -0.17% | viability [4] 103% | viability [5] 93.3% | inhibition [6] 1.29% | RAM network inhibition [7] 10.9%

CCOc1ccc(N(CC(=O)Nc2ccccc2)S(C)(=O)=O)cc1
inactive: growth inhibition [1] 0.69% | growth inhibition [2] -1.96% | viability increase [3] -1.68% | viability [4] 102% | viability [5] 97.4% | inhibition [6] -0.325% | RAM network inhibition [7] 4.68%

CCCc1nc(N)c(C#N)c(-c2cccnc2)c1CC
inactive: growth inhibition [1] -6.48% | growth inhibition [2] -4.83% | viability increase [3] -4.91% | viability [4] 90.8% | viability [5] 84.7% | inhibition [6] 0.805% | RAM network inhibition [7] 3.69%

COc1ccc(OCC(=O)N2CCN(C(=O)c3ccccc3)CC2)cc1
inactive: growth inhibition [1] -15.8% | growth inhibition [2] -9.8% | viability increase [3] 1.19% | viability [4] 91.1% | viability [5] 87.2% | inhibition [6] 1.66% | RAM network inhibition [7] 0.47%

CCCCOC(=O)Nc1ccccc1C(N)=O
inactive: growth inhibition [1] -16.1% | growth inhibition [2] -13% | viability increase [3] 0.35% | viability [4] 95.3% | viability [5] 102% | inhibition [6] 1.07% | RAM network inhibition [7] 1.72%

COc1ccc(Cc2nnc(SCC(=O)NC(C)c3ccccc3)o2)cc1 (configuration not stated)
inactive: growth inhibition [1] 2.93% | growth inhibition [2] -8.12% | viability increase [3] -1.25% | viability [4] 91.2% | viability [5] 86.8% | inhibition [6] 0.57% | RAM network inhibition [7] 4.19%

COc1ccc(C(=O)N2CCC(C(=O)Nc3cccc(C)c3)CC2)cc1OC
inactive: growth inhibition [1] -0.875% | growth inhibition [2] -15.3% | viability increase [3] -2.37% | viability [4] 106% | viability [5] 96.7% | inhibition [6] 0.29% | RAM network inhibition [7] 2.75%

O=C(CNS(=O)(=O)c1cccs1)Nc1ccc2c(c1)OCCO2
inactive: growth inhibition [1] -22.3% | growth inhibition [2] -6.7% | viability increase [3] -1.78% | viability [4] 89.2% | viability [5] 90.9% | inhibition [6] 1.3% | RAM network inhibition [7] 0.67%

Cc1ccccc1-n1nc(C(=O)O)c(C)c(C#N)c1=O
inactive: growth inhibition [1] -3.86% | growth inhibition [2] -6.29% | viability increase [3] -0.28% | viability [4] 97.8% | viability [5] 98.6% | inhibition [6] 2.41% | RAM network inhibition [7] 3.52%

CC(=O)SCCC(=O)N1C(C)CCCC1C(=O)O (configuration not stated)
inactive: growth inhibition [1] -1.05% | growth inhibition [2] -7.75% | viability increase [3] -0.97% | viability [4] 95.9% | viability [5] 102% | inhibition [6] 0.62% | RAM network inhibition [7] 5.78%

COc1ccccc1N1CCN(C(CNC(=O)C2CCCCC2)c2cccnc2)CC1 (configuration not stated)
inactive: growth inhibition [1] -3.31% | growth inhibition [2] -3.02% | viability increase [3] 1.93% | viability [4] 90.1% | viability [5] 94.4% | inhibition [6] 0.775% | RAM network inhibition [7] 3.85%

CCOC(=O)Cc1nnc(NC(=O)C(CC)Sc2nc(C)cc(=O)[nH]2)s1 (configuration not stated)
inactive: growth inhibition [1] 6.95% | growth inhibition [2] 22.4% | viability increase [3] -0.54% | viability [4] 83.4% | viability [5] 96.7% | inhibition [6] 2.96% | RAM network inhibition [7] 2.97%

O=C1CC(c2ccc(Cl)c(Cl)c2)CC(O)=C1C=NCCN1CCNCC1 (configuration not stated)
inactive: growth inhibition [1] -11.8% | growth inhibition [2] -7.73% | viability increase [3] -1.07% | viability [4] 90.4% | viability [5] 96.6% | inhibition [6] 0.46% | RAM network inhibition [7] -1.78%

COc1ccc(S(=O)(=O)Cc2ccc(C(=O)NC3CC3)o2)cc1
inactive: growth inhibition [1] 1.37% | growth inhibition [2] -4.7% | viability increase [3] -3.02% | viability [4] 75.5% | viability [5] 87.9% | inhibition [6] 0.85% | RAM network inhibition [7] 2.57%

O=C(NCCN1CCOCC1)c1ccc2c(c1)N(Cc1ccccc1)CCS2
inactive: growth inhibition [1] -1.33% | growth inhibition [2] -3.97% | viability increase [3] -2.25% | viability [4] 93.2% | viability [5] 94.5% | inhibition [6] 1.02% | RAM network inhibition [7] 6.44%

CC(C)n1c(=O)[nH]c2ccccc21
inactive: growth inhibition [1] -18.3% | growth inhibition [2] -9.29% | viability increase [3] -4.28% | viability [4] 89% | viability [5] 89.8% | inhibition [6] 0.575% | RAM network inhibition [7] 2.88%

O=C(O)C1C(c2ccccc2)C(C(=O)OCc2ccco2)C1c1ccccc1 (configuration not stated)
inactive: growth inhibition [1] -15.4% | growth inhibition [2] -14.6% | viability increase [3] -3.32% | viability [4] 89.5% | viability [5] 88.3% | inhibition [6] 0.645% | RAM network inhibition [7] 6.05%

COc1ccc(-n2c(C)nc3c(cnn3-c3ccc(C)c(C)c3)c2=O)cc1
inactive: growth inhibition [1] -13.7% | growth inhibition [2] 8.51% | viability increase [3] 2.3% | viability [4] 86% | viability [5] 79% | inhibition [6] 2.09% | RAM network inhibition [7] 5.89%

O=S(=O)(c1cccc2cccnc12)N(CCO)CCO
inactive: growth inhibition [1] -15.2% | growth inhibition [2] -15.5% | viability increase [3] -0.99% | viability [4] 103% | viability [5] 101% | inhibition [6] 2.62% | RAM network inhibition [7] 2.69%

Cc1ccc(C(C(=O)NC2CCCCC2)N2CCCC2)cc1 (configuration not stated)
inactive: growth inhibition [1] -4.08% | growth inhibition [2] -8.76% | viability increase [3] -3.02% | viability [4] 88.9% | viability [5] 93% | inhibition [6] 0.835% | RAM network inhibition [7] 8.97%

CC1CCCC(NC(=O)c2ccc(CNc3c(N4CCCC4)c(=O)c3=O)cc2)C1C (configuration not stated)
inactive: growth inhibition [1] -6.62% | growth inhibition [2] 2.02% | viability increase [3] -2.4% | viability [4] 90.7% | viability [5] 84.4% | inhibition [6] 2.51% | RAM network inhibition [7] 2.5%

CC(=O)Nc1ccc(S(=O)(=O)N2CCN(CCC#N)CC2)cc1
inactive: growth inhibition [1] -4.55% | growth inhibition [2] 6.44% | viability increase [3] 0.85% | viability [4] 111% | viability [5] 97.1% | inhibition [6] 1.86% | RAM network inhibition [7] 0.19%

COc1ccc(NC(=O)CN2C(=O)CC(C)(C)S(=O)(=O)c3ccccc32)cc1
inactive: growth inhibition [1] -4.11% | growth inhibition [2] 2.55% | viability increase [3] 0.92% | viability [4] 104% | viability [5] 96.7% | inhibition [6] 1.35% | RAM network inhibition [7] 2.45%

COC(=O)c1c(C)nn(-c2ccccc2)c1N
inactive: growth inhibition [1] -12.5% | growth inhibition [2] -19.5% | viability increase [3] -1.39% | viability [4] 108% | viability [5] 98.5% | inhibition [6] 1.2% | RAM network inhibition [7] -0.37%

CCOC(=O)N1CCN(C(=O)COc2ccc(Br)cc2)CC1
inactive: growth inhibition [1] -16.4% | growth inhibition [2] 11.8% | viability increase [3] 1.9% | viability [4] 100% | viability [5] 90.6% | inhibition [6] 1.12% | RAM network inhibition [7] 6.68%
